The term apparent Kd denotes the concentration giving half-maximal binding under the conditions of the assay.

Experimental findings from the EternaBench riboswitch data are described below.

In this data set the test system is MS2 coat protein. Nature of the data set: apparent Kd, MS2 coat protein; higher = weaker binding; RNA-MaP array; FMN 200 µM where present. In a few lines: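 The apparent Kd is the median of filtered binding-curve fits, one per cluster, to green signal normalised to red-channel RNA signal and control-cluster median Fmax. The clusters were on Illumina sequencing chips, and stalled E. coli RNA polymerase had transcribed the designs on them. Titration used SNAP-549-labelled MS2 coat protein from 0.7 or 1.5 nM, doubling to 3 µM, without and then with constant ligand, in 100 mM Tris-HCl pH 7.5, 80 mM KCl, 4 mM MgCl2, BSA, DTT, yeast tRNA and Tween-20.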

The mark [1] stands for this setting: designed as: ON switch for flavin mononucleotide, no ligand.
Where [2] appears, read: ligand present: flavin mononucleotide, designed as: ON switch for flavin mononucleotide.
Setting [3] is: designed as: OFF switch for flavin mononucleotide, no ligand.
Where [4] appears, read: ligand present: flavin mononucleotide, designed as: OFF switch for flavin mononucleotide.

As for “GUGGUGUAGAUACAGGAUAUGUUGCUCGUAACAUGAGGAUCACCCAUGUAUCUAUGAGAUAAAAUGCAGAAGGGUGCACACCACU”, the “apparent Kd” value by setting is: under setting [1], 357 nM; under setting [2], 19.1 nM.
As to “ACUUGACAUGAGGAUCACCCAUGUCAGGAUAUAGUAGGACAAAUAAAUAAAAGUUCUACUAGAAGGGACUUGGG”, the “apparent Kd” value runs as follows: under setting [3], 25.1 nM; under setting [4], 45.3 nM.
For “GGUAGAGAGCAGGAUAUCUUGGGUAAGUAUCGUAGAGAAGGGCUCACAUGAGGAUCACCCAUGUGGUCCAAGAU”, in that order: 15.5 nM and 34.2 nM.
On the same counts, the results for “GAAUAGGCAGGAUAUACAUGAGGAUCACCCAUGUGCUUGCGAUAGGCACGUGAACAACGUAGAAGGGCCUUAAC” are 33.2 nM and 149 nM.
Turning to “AAACCGUGUGGAGGAUAUGCAGUUGAGGUGAGGUGGCAACUCUAUACGACCGCAGAAGGCCACAUGAGGAUCACCCAUGUAGGU”, the “apparent Kd” value runs as follows: under setting [3], 293 nM; under setting [4], 61.5 nM.
“GUUGUUUAUGUAGGAUAUGCGAGGCGAGCCUAAGCAGAAGGACAUGAGGAUCACCCAUGUAUUGCGGUCUGCGUUCAGAUCGCU”: the “apparent Kd” value reads like this: under setting [3], 32.4 nM; under setting [4], 135 nM.
For “UUAUUAGCAGGAUAUAUCCAGGAUCACAUGAGGAUCACCCAUGUGACCGCUUGAGAUUCUAUAGAAGGGCUUUAUU”, in that order: 19.6 nM and 18.1 nM.
On the same counts, the results for “CUAACACAUGAGGAUCACCCAUGUGAGGAUAUGCGUACGUUGUCCGUAGGCGACGUGCGCAGAAGGCGCUUGGU” are 55.8 nM and 62.8 nM.
“UCGCGAUGAGGAUAUACAUAGAAAUAGAUUCAUGUAAAACUACAUGAGGAUCACCCAUGUAGAAGGCAUUGCGU”: the “apparent Kd” value amounted to 23 nM under setting [3] and 128 nM under setting [4].
On to “CUAAAUCAUGUAGGAUAUGCGUGGCGAAGCUAUGCAGAAGGACAUGAGGAUCACCCAUGUUUUUCCGUCUGCGUACAGACGGAA”, for which the “apparent Kd” value was 259 nM under setting [3] and 260 nM under setting [4].
Consider “UCUGUAGGAAUACAGACGAAGUGGCCAGAAGGUGAAUGCCACAUGAGGAUCACCCAUGUUUCGAUCAAGGAUAUGGUUUCUCAC”, for which the “apparent Kd” value stood at 312 nM under setting [1] and 79.8 nM under setting [2].
As to “UUCAUGUGAGGAUAUGCGGCACCAGGUGGGCCUGGCGCUGAGCAGAAGGCACAUGAGGAUCACCCAUGUGCUCC”, the “apparent Kd” value amounted to 29.7 nM under setting [3] and 56.7 nM under setting [4].
For “AUCAGCUCGUCAGGAUAUACGUCACUGCGUCAGCAGUGUGGUAAGAUCACAUGAGGAUCACCCAUGUAGAAGGGACGACCUGAU”, in that order: 13.8 nM and 278 nM.
With “AGUCGGGAAUACUCGAAUGGUUAGCAGGAUAUCGACAUGAGGAUCACCCAUGUUGGGUUGAAUGUCGAGAAGGGCUCGGAAUGA”, the “apparent Kd” value is 198 nM under setting [3] and 193 nM under setting [4].
Take “AUAAUGUAAGGAUAUAUGAAUCACGGUGAUACACCGUGAAGAUAGAAGGUACAUGAGGAUCACCCAUGUAGGGC”: the “apparent Kd” value under setting [3] was determined as 50.5 nM and the “apparent Kd” value under setting [4] was 220 nM.
Regarding “UUUUCACAUGAGGAUCACCCAUGUGAGGAUAUGGAGCGCGACCGCGCGGUCGCGUACACCAGAAGGCGCAUGAU”, the “apparent Kd” value by setting is: under setting [3], 30.5 nM; under setting [4], 36.6 nM.
As for “UUUAUGAAGCUUCGUCAAUACAGUUAGGAUAUGAGAGACAUGAGGAUCACCCAUGUGCAUGUUGAUUAGAAGGAACAACUAUCU”, the “apparent Kd” value under setting [3] is 17.6 nM and the “apparent Kd” value under setting [4] is 15.1 nM.
On the same counts, the results for “AAGCUGACAAUAAAUAACUCAAAUACAUGAGGAUCACCCAUGUAGGAUAUGCAGUGGAAUACACUGCAGAAGGACAUAGUCAGC” are 13.6 nM and 21.9 nM.
As for “AAUGUGUGUCGAGGAUAUAUAACAUGACAACAAACACAUACAUGAGGAUCACCCAUGUCCCAUGUAUAGAAGGCGAUAUAUAUA”, the “apparent Kd” value reads like this: under setting [1], 310 nM; under setting [2], 1120 nM.
For “UUGUGGUGCGUAGGAUAUCAUUGAGGGUCACCCUGAGAAGGACGUGAGGACAUGAGGAUCACCCAUGUGGAUCACCCAUGUCAU”, the “apparent Kd” value came to 222 nM under setting [3] and 355 nM under setting [4].
For “AAGCACUGAUAAUAAUGUAGAAAUACAUGAGGAUCACCCAUGUAGGAUAUCGUCAGGAAUACUGACGAGAAGGACAUACAGUGC”, in that order: 16.2 nM and 24.7 nM.
Regarding “GCCGGCUAAUGAGGAUAUGGCACCUUAUUGGUGCCAGAAGGCAUGUCAAUUGACAUGAGGAUCACCCAUGUAUUAUAGUUGGCG”, the “apparent Kd” value was 422 nM under setting [1] and 115 nM under setting [2].
As for “AAGCAGGGAGGAUAUACAUGGACACACAUUGGUGUAGAACUACAUGAGGAUCACCCAUGUAGAAGGCCCAAAUA”, the “apparent Kd” value came out at 52.9 nM under setting [3] and 71.5 nM under setting [4].
In the case of “UAAUUUAUACAGAAGGGAAACAUGAGGAUCACCCAUGACAUGAGGAUCACCCAUGUUUAAUUAUUUCAGGAUAUGUAAAAUAAU”, the “apparent Kd” value under setting [1] came out at 159 nM and the “apparent Kd” value under setting [2] was determined as 70.5 nM.
As for “AAAUAGUUAGGAUAUACAUGAGGAUCACCCAUGUGGACUUAUGGCGAUUAAUUUAGUGGUAGAAGGGACUAAAA”, the “apparent Kd” value reads like this: under setting [3], 37.2 nM; under setting [4], 47.6 nM.
For “AUACUUAAUGAAGGAUAUCUUAGCAUAAACCUGAGAGAAGGUCAUUAUUACAUGAGGAUCACCCAUGUUGUAGUUAAUGGGUAA”, in that order: 199 nM and 254 nM.
On to “CAGUACUGAGGAUAUACAUGAGGAUCACCCAUGUGUUCCAGCUAGGAAACUUGCAAAAGUAGAAGGCAGUACUG”, for which the “apparent Kd” value under setting [3] came to 12.1 nM and the “apparent Kd” value under setting [4] was 30.6 nM.
On the same counts, the results for “CUGCUGAAGCUUUGCUUUAGUCGUACAUGAGGAUCACCCAUGUAGGAUAUGGUAGGCUUUGCUUACUAGAAGGAUAGAGUGGUC” are 52.6 nM and 27.6 nM.
For “UGGAGGUCAGGAUAUGCAUGGCGGGACUUGCGUCGUGGCGUGCAGAAGGGACAUGAGGAUCACCCAUGUGGAGG”, in that order: 124 nM and 121 nM.
“GCCAUCGUAUGAGGAUAUGGCACCGAAACGGUGCCAGAAGGCAUGUCAAUAGACAUGAGGAUCACCCAUGUGUUAUCGAUGGCA”: the “apparent Kd” value is 379 nM under setting [1] and 36.5 nM under setting [2].
As to “AAGUCGACGGUGAGGAUAUAGGUCGAACGACAGAUCUAGAAGGCACAUGAGGAUCACCCAUGUGGGUAACGUCG”, the “apparent Kd” value runs as follows: under setting [3], 19.6 nM; under setting [4], 28.4 nM.
On the same counts, the results for “GUUUCACAUGAGGAUCACCCAUGUGAGGAUAUAGAUUUGUUAACCGUAGUUAAUAGAUCUAGAAGGCGCGUGAU” are 60.7 nM and 66.1 nM.
For “GAAUUCGCAUGAGGAUAUGCACUCAUUUCAUGUGCAGAAGGUAUUUCAUUAGACAUGAGGAUCACCCAUGUAUUGGUCAAUAAC”, the “apparent Kd” value reads like this: under setting [1], 19.1 nM; under setting [2], 16.1 nM.
For the sequence “UAGUAGGUAGGAUAUACAUGGAUAUACAUUCAUGUGGACCUACAUGAGGAUCACCCAUGUAGAAGGACCUACUA”, the “apparent Kd” value is, setting by setting: under setting [3], 38.1 nM; under setting [4], 88.9 nM.
Consider “UUCGCUAAGGUGUAGCGAGACUUGCAAGAAGGGUGAUGCACAUGAGGAUCACCCAUGUAAGCCUUACAGGAUAUUGCUUGCCGA”, for which the “apparent Kd” value runs as follows: under setting [1], 600 nM; under setting [2], 220 nM.
“AGCUACGUUUCGUAGCAGCUAGGUGAGGAUAUCCACUCAACAUGAGGAUCACCCAUGUAAACAUGGGAGAAGGCGCCUAGAAAG”: the “apparent Kd” value worked out at 63.4 nM under setting [1] and 9.63 nM under setting [2].
On to “UGCAGCGUGCACAUGAGGAUCACCCAUGUGCCAGUGAACGCACAGGAUAUGCAAUCGUACGGCUAGCAGAAGGGUGGGUCUCAC”, for which the “apparent Kd” value runs as follows: under setting [1], 7.65 nM; under setting [2], 6.45 nM.
On the same counts, the results for “AAUGGGCACCAGAAGGACAUGAGGAUCACCCAUGUAGGAUAUGGGCGUUGAAGAUGUCUGAACGAGUUGCUGGAAGGAUAUGGG” are 305 nM and 41 nM.
On the same counts, the results for “GGGUGGCGUAGAGGAUAUGUGGUACAUGAGGAUCACCCAUGUGCAUAUGAUGUUCGUGUGUCUUCAUAGAAGGCUACGUCGCUA” are 97 nM and 63 nM.
For the sequence “UUGGCACAUGAGGAUCACCCAUGUUAGGAUAUUGUGGCAGAAACAGCUGGGAAACGCACGAGAAGGGACACAUA”, the “apparent Kd” value by setting is: under setting [3], 33.4 nM; under setting [4], 38.5 nM.
As to “CAGCAAAAGUAGAAGGCAGUACUGAUUCAGUACUGAGGAUAUACAUGAGGAUCACCCAUGUAUUCCAGCUGAAUAAUAAAAUAU”, the “apparent Kd” value under setting [3] was determined as 5.43 nM and the “apparent Kd” value under setting [4] came out at 5.63 nM.
For “GUUAUAGGAGGAUAUACAUGAGGAUCACCCAUGUCUCAUCCAUGGCAACGAACCUAUUGUAGAAGGCUUGAAGA”, in that order: 28.9 nM and 113 nM.
Consider “CUGAGGUCAGGAUAUGCAUGGCGGGACUUGCGUCGUGGCGUGGAGAAGGGACAUGAGGAUCACCCAUGUGGAGC”, for which the “apparent Kd” value runs as follows: under setting [3], 59.8 nM; under setting [4], 57 nM.
For “UUAAUGUGAGGAUAUGGUAAAGAUAAGAUGAUGAAAGAACUCCAGAAGGCACAUGAGGAUCACCCAUGUAGAUG”, the “apparent Kd” value reads like this: under setting [3], 39.5 nM; under setting [4], 86.6 nM.
Regarding “GGAGACCUCACAGGAUAUGCUGGACUUUGUCCAGCAGAAGGGUGAAAACAUGAGGAUCACCCAUGUAUGGUCUCCAAAUUUAAG”, the “apparent Kd” value by setting is: under setting [1], 190 nM; under setting [2], 15.3 nM.
Take “AACAGUGCAAUAAUAAUAAGAUCUACAUGAGGAUCACCCAUGUAGGAUAUCGUCAGGAAUACUGACGAGAAGGACAUAGCACUG”: the “apparent Kd” value reads like this: under setting [3], 13.9 nM; under setting [4], 15.6 nM.
For the sequence “GUCAGCUCGUGAGGAUAUACAACACUGCUUCGGCAUUGUAUUAAGAUCACAUGAGGAUCACCCAUGUAGAAGGCACGAGCUGAU”, the “apparent Kd” value worked out at 9.1 nM under setting [3] and 109 nM under setting [4].
As for “GUAUCGUAUGUGAGGAUAUAUUAAACCUUGGAUUUGUAGAAGGCACAUGAGGAUCACCCAUGUCCUAGUGGUCC”, the “apparent Kd” value runs as follows: under setting [3], 29.4 nM; under setting [4], 33.3 nM.
